Results published in ChEMBL document CHEMBL1123737, “Synthesis, absolute configuration, and antibacterial activity of 6,7-dihydro-5,8-dimethyl-9-fluoro-1-oxo-1H,5H- benzo[ij]quinolizine-2-carboxylic acid” (1987).
In brackets after ≈: the same amount, converted by molar mass.

Key:
[1] = system: Staphylococcus epidermidis; assay: In vitro antibacterial activity against Staphylococcus epidermidis ATCC 12228; type: functional
In short: (§1)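 Agar dilution MIC. DMSO stocks at 5 mg/mL were serially 2-fold diluted in nutrient broth and mixed into Mueller-Hinton agar, with 5% defibrinated rabbit blood for hemophilic bacteria. Final range was 12.5 to 0.006 µg/mL. Overnight growth was suspended in saline to McFarland 6 (2 × 10^6/mL) and Steers-replicated. Plates were incubated 30 h at 37 °C; MIC was the lowest concentration preventing visible growth.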

Enterococcus faecalis [2] = assay: In vitro antibacterial activity against Streptococcus Streptococcus faecalis ATCC 10741; type: functional; in short: as §1
Pseudomonas aeruginosa = assay: In vitro antibacterial activity against Pseudomonas aeruginosa ATCC 15422; type: functional; in short: as §1
Escherichia coli = assay: In vitro antibacterial activity against Escherichia coli ATCC 15221; type: functional; in short: as §1
Staphylococcus aureus = assay: In vitro antibacterial activity against Staphylococcus aureus ATCC 6538-P; type: functional; in short: as §1
Proteus mirabilis = assay: In vitro antibacterial activity against Proteus mirabilis-R 119; type: functional; in short: as §1
Streptococcus pyogenes = assay: In vitro antibacterial activity against Streptococcus pyogenes ATCC 1961-1; type: functional; in short: as §1
Klebsiella pneumoniae = assay: In vitro antibacterial activity against Klebsiella pneumoniae ATCC 23357; type: functional; in short: as §1
Haemophilus influenzae = assay: In vitro antibacterial activity against Haemophilus influenzae ATCC 9333; type: functional; in short: as §1
Enterobacter cloacae = assay: In vitro antibacterial activity against Enterobacter cloacae ATCC 23355; type: functional; in short: as §1
[3] = In vitro antibacterial activity against Pseudomonas cepacia ATCC 25608; type: functional; details: Burkholderia cepacia; in short: as §1
[4] = In vitro antibacterial activity against Salmonella typhi-CDC M4694; type: functional, salmonella typhosa
In short: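 Agar dilution MIC: compounds dissolved in DMSO (5 mg/mL stock), 2-fold serial dilutions in nutrient broth, mixed into Mueller-Hinton agar; series 12.5 down to 0.006 μg/mL. Overnight culture suspended in saline to McFarland 6 (2 × 10^6/mL), spotted with Steers replicator. Incubated 37 °C for 30 h; MIC = lowest concentration preventing visible growth.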

Serratia marcescens = assay: In vitro antibacterial activity against Serratia marcescens ATCC 8100; type: functional; in short: as §1
Bordetella pertussis = assay: In vitro antibacterial activity against Bordetella pertussis ATCC 10380; type: functional
In short: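 Agar dilution on Mueller-Hinton agar with drug from 5 mg/mL DMSO stocks, 2-fold diluted through nutrient broth to 12.5–0.006 µg/mL. Inoculum was applied by Steers replicator. MIC was read as the lowest concentration with no visible growth.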

Enterococcus faecalis [5] = assay: In vitro antibacterial activity against Streptococcus faecalis ATCC 10741; type: functional; in short: as §1

| SMILES | MIC [1] [µg/mL] | MIC (Enterococcus faecalis [2]) [µg/mL] | MIC (Pseudomonas aeruginosa) [µg/mL] | MIC (Escherichia coli) [µg/mL] | MIC (Staphylococcus aureus) [µg/mL] | MIC (Proteus mirabilis) [µg/mL] | MIC (Streptococcus pyogenes) [µg/mL] | MIC (Klebsiella pneumoniae) [µg/mL] | MIC (Haemophilus influenzae) [µg/mL] | MIC (Enterobacter cloacae) [µg/mL] | MIC [3] [µg/mL] | MIC [4] [µg/mL] | MIC (Serratia marcescens) [µg/mL] | MIC (Bordetella pertussis) [µg/mL] | MIC (Enterococcus faecalis [5]) [µg/mL] |
| --- | --- | --- | --- | --- | --- | --- | --- | --- | --- | --- | --- | --- | --- | --- | --- |
| Cc1c(F)cc2c(=O)c(C(=O)O)cn3c2c1CCC3 | 1.6 (≈ 6.12 µM) | 12.5 (≈ 47.8 µM) | 12.5 (≈ 47.8 µM) | 0.8 (≈ 3.06 µM) | 0.8 (≈ 3.06 µM) | 1.6 (≈ 6.12 µM) | 12.5 (≈ 47.8 µM) | 0.8 (≈ 3.06 µM) | 0.1 (≈ 0.383 µM) | 0.4 (≈ 1.53 µM) | 6.2 (≈ 23.7 µM) | 0.4 (≈ 1.53 µM) | 0.8 (≈ 3.06 µM) | 0.8 (≈ 3.06 µM) |  |
| Cc1c(F)cc2c(=O)c(C(=O)O)cn3c2c1CC[C@@H]3C | 0.05 (≈ 0.182 µM) | 0.8 (≈ 2.91 µM) | 3.1 (≈ 11.3 µM) | 0.1 (≈ 0.363 µM) | 0.025 (≈ 0.0908 µM) | 0.4 (≈ 1.45 µM) | 1.6 (≈ 5.81 µM) | 0.1 (≈ 0.363 µM) | 0.006 (≈ 0.0218 µM) | 0.1 (≈ 0.363 µM) | 0.8 (≈ 2.91 µM) | 0.05 (≈ 0.182 µM) | 0.2 (≈ 0.727 µM) | 0.012 (≈ 0.0436 µM) |  |
| Cc1c(F)cc2c(=O)c(C(=O)O)cn3c2c1CC[C@H]3C | 6.2 (≈ 22.5 µM) | 12.5 (≈ 45.4 µM) | 12.5 (≈ 45.4 µM) | 6.2 (≈ 22.5 µM) | 3.1 (≈ 11.3 µM) | 12.5 (≈ 45.4 µM) | 12.5 (≈ 45.4 µM) | 6.2 (≈ 22.5 µM) | 0.4 (≈ 1.45 µM) | 3.1 (≈ 11.3 µM) | 12.5 (≈ 45.4 µM) | 3.1 (≈ 11.3 µM) | 3.1 (≈ 11.3 µM) | 1.6 (≈ 5.81 µM) |  |
| Cc1c(F)cc2c(=O)c(C(=O)O)cn3c2c1CCC3C (racemic) [IBAFLOXACIN] | 0.1 (≈ 0.363 µM) |  | 6.2 (≈ 22.5 µM) | 0.2 (≈ 0.727 µM) | 0.05 (≈ 0.182 µM) | 0.8 (≈ 2.91 µM) | 0.8 (≈ 2.91 µM) | 0.2 (≈ 0.727 µM) | 0.006 (≈ 0.0218 µM) | 0.2 (≈ 0.727 µM) | 0.8 (≈ 2.91 µM) | 0.1 (≈ 0.363 µM) | 0.4 (≈ 1.45 µM) | 0.025 (≈ 0.0908 µM) | 0.8 (≈ 2.91 µM) |
